ChEMBL document CHEMBL3045061, “Biological activity of peanut (Arachis hypogaea) phytoalexins and selected natural and synthetic Stilbenoids” (J Agric Food Chem, 2011)
Calls of active or inactive are those of the source. The rule behind the calls is not given here.

Experiments:
[1] = Octanol-water partition coefficient, log P of the compound by HPLC analysis; type: physicochemical
In short: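 Log P was estimated by isocratic reversed-phase HPLC on a Gemini C18 column (5 μm, 4.6 × 150 mm). The mobile phase was MeOH/H2O/2% HCOOH in H2O (55:43:2, w/w) at 1.0 mL/min and 37 °C, with samples dissolved in the mobile phase. Capacity factor K = (t1 − t0)/t0, with t0 taken from D2O. […] At least 5 injections were made.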

Phomopsis obscurans [2] = assay: Antifungal activity against Phomopsis obscurans assessed as growth inhibition at 30 uM after 144 hr by NCCLS M27-A broth microdilution method; type: functional, organism-based; settings: Paraphomopsis obscurans
In short: (§1)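 Broth microdilution adapted from the NCCLS M27-A yeast method for conidia-forming filamentous plant pathogens. Growth inhibition was read at 48 h and 72 h for Botrytis cinerea, and at 120 h and 144 h for Phomopsis viticola and P. obscurans. The highest concentration tested was 30 μM. Captan served as the internal standard. Means were compared by ANOVA with Fisher's protected LSD.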

Botrytis cinerea [3] = assay: Antifungal activity against Botryotinia fuckeliana assessed as growth inhibition after 48 hr by NCCLS M27-A broth microdilution method; type: functional, organism-based; in short: as §1
Diaporthe ampelina [4] = assay: Antifungal activity against Diaporthe ampelina assessed as growth inhibition after 120 hr by NCCLS M27-A broth microdilution method; type: functional, organism-based; in short: as §1
Botrytis cinerea [5] = assay: Antifungal activity against Botryotinia fuckeliana assessed as growth inhibition after 72 hr by NCCLS M27-A broth microdilution method; type: functional, organism-based; in short: as §1
Phomopsis obscurans [6] = assay: Antifungal activity against Phomopsis obscurans assessed as growth inhibition after 144 hr by NCCLS M27-A broth microdilution method; type: functional, organism-based; settings: Paraphomopsis obscurans; in short: as §1
Phomopsis obscurans [7] = assay: Antifungal activity against Phomopsis obscurans assessed as growth inhibition after 120 hr by NCCLS M27-A broth microdilution method; type: functional, organism-based; settings: Paraphomopsis obscurans; in short: as §1
Diaporthe ampelina [8] = assay: Antifungal activity against Diaporthe ampelina assessed as growth inhibition after 144 hr by NCCLS M27-A broth microdilution method; type: functional, organism-based; in short: as §1
Diaporthe ampelina [9] = assay: Antifungal activity against Diaporthe ampelina assessed as growth inhibition at 30 uM after 144 hr by NCCLS M27-A broth microdilution method; type: functional, organism-based; in short: as §1

SMILES	logP ([1]; read-out: logP)	Activity (Phomopsis obscurans [2])	Activity (Botrytis cinerea [3])	Activity (Diaporthe ampelina [4])	Activity (Botrytis cinerea [5])	logP [1]	Activity (Phomopsis obscurans [6])	Activity (Phomopsis obscurans [7])	Activity (Diaporthe ampelina [8])	Activity (Diaporthe ampelina [9])
Oc1ccc(/C=C/c2cc(O)cc(O)c2)cc1 [RESVERATROL]	1.35	inactive	Active	inactive	inactive					
CC(C)(O)C(O)Cc1cc(/C=C/c2cc(O)cc(O)c2)ccc1O (centres undefined) [ARAHYPIN-2]			inactive		inactive	1.36	inactive	Active		
COc1cc(/C=C/c2ccc(O)cc2)cc(OC)c1 [PTEROSTILBENE]	3.15	Active	Active		Active					
CC(C)/C=C/c1c(O)cc(/C=C/c2ccc(O)cc2)cc1O [ARACHIDIN-3]	2.83		inactive		inactive		inactive	inactive		
COc1cccc(CCc2ccc(O)cc2)c1		Active				3.07				
O=C1C2CC=CCC2C(=O)N1SC(Cl)(Cl)Cl (centres undefined)									Active	
Oc1ccc(/C=C/c2ccccc2)cc1O		inactive	Active	inactive	inactive					
CC(C)=CCC/C(C)=C/Cc1c(O)cc(/C=C/c2ccc(O)cc2O)cc1O [CHLOROPHORIN]		Active	Active	Active	Active	3.29				
Oc1cc(O)cc(/C=C/c2ccccc2)c1 [PINOSYLVIN]	2.25	inactive	Active	inactive	inactive					
Oc1ccc(/C=C/c2cccc(O)c2)cc1 [(E)-3,4'-STILBENDIOL]	2.08	Active								
COc1ccc(/C=C/c2cc(OC)cc(OC)c2)cc1 [TRISMETHOXYRESVERATROL]	4.07	Active								
CC(C)/C=C/c1c(O)cc(/C=C/c2ccccc2)cc1O [ARAHYPIN-1]			inactive		inactive	3.71	Active	Active	Active	
Oc1cccc(CCc2ccccc2)c1 [3-PHENETHYLPHENOL]		Active		Active		3.19				Active
CC(C)(O)C(O)Cc1c(O)cc(/C=C/c2ccc(O)cc2)cc1O (centres undefined) [ARAHYPIN-3]			inactive		inactive	1.59				
CC(C)=CCc1c(O)cc(/C=C/c2ccc(O)cc2)cc1O [ARACHIDIN-2]	2.56		inactive		inactive		inactive	inactive		
CC(C)/C=C/c1c(O)cc(/C=C/c2ccc(O)c(O)c2)cc1O [ARACHIDIN-1]			inactive		inactive	2.44	inactive	inactive		
COc1ccc(/C=C/c2cc(O)cc(O[C@@H]3O[C@H](CO)[C@@H](O)[C@H](O)[C@H]3O)c2)cc1O [RHAPONTIN]		Active			Active	0.74				
COc1cc(/C=C/c2ccccc2)cc(OC)c1 [3,5-O-DIMETHYLPINOSYLVIN]	4.15	inactive								
CC(C)(O)C(O)Cc1c(O)cc(/C=C/c2ccccc2)cc1O (centres undefined) [ARAHYPIN-4]			inactive		inactive	2.59				
COc1cc(O)cc(/C=C/c2ccccc2)c1 [PINOSYLVIN METHYL ETHER]	3.21	Active		Active						
CC(C)=CCc1c(O)cc(/C=C/c2ccccc2)cc1O [CHIRICANINE A]			inactive		inactive	3.46	Active	inactive	Active	
CC(C)/C=C/c1c(O)cc(/C=C/C2=CC(=O)OC2CC(=O)O)cc1O (centres undefined)	2.59		inactive		inactive		inactive	inactive		
Oc1cccc(/C=C/c2ccccc2)c1 [(E)-3-STILBENOL]		Active				3.22				
COc1cccc(/C=C/c2ccc(O)cc2)c1 [(E)-5-METHOXY-4'-STILBENOL]		Active		Active		3.14				
CC1(C)C=Cc2c(O)cc(/C=C/c3ccc(O)cc3)cc2O1 [ARAHYPIN-5]			inactive		inactive	3.34			Active	
